Bounds are passed on as bounds.

Assay [1] relates to HepG2. As to the kind of experiment: Cytotoxicity against human HepG2 cells incubated for 48 hrs by CCK-8 assay. In kind it is functional, cell-based. The following applies: HepG2, 48 h. The method, boiled down: (§1)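 Growing human tumour cells exposed to compounds for 48 h; viability read by CCK-8; IC50 determined.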
In general terms: Tetrazolium dyes change colour on reduction, which living cells bring about.

Assay [2] is described as follows: Cytotoxicity against human PC3 cells assessed as inhibition of cell survival upto 100 uM incubated for 72 hrs by MTT assay relative to control. In kind it is functional, PC-3. A digest of the protocol: (§2)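 Exponentially growing human tumour cells exposed 72 h to compounds formulated in DMSO; survival read by MTT; dose–response curves over 0.001–100 μM; IC50 taken from curves.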

Assay [3] is described as follows: Cytotoxicity against human HCT116 cells assessed as decrease in cell protein incubated for 48 hrs. The assay is classed as functional, cell-based. The note with it: HCT-116, 48 h.
Assay [4] in a line: Cytotoxicity against human H460 cells incubated for 48 hrs by CCK-8 assay. In kind it is functional, cell-based. The following applies: NCI-H460, 48 h. A digest of the protocol:
as §1

Assay [5] relates to MDA-MB-231. Put plainly: Cytotoxicity against human MDA-MB-231 cells incubated for 72 hrs by MTT assay. In kind it is functional, cell-based. The following applies: MDA-MB-231, 72 h. A digest of the protocol: as §2
Assay [6] is described as follows: Cytotoxicity against human PC3 cells incubated for 72 hrs by MTT assay. The assay is classed as functional, cell-based. The following applies: PC-3, 72 h. The method, boiled down:
as §2

For assay [7], the system named is MDA-MB-231. Put plainly: Cytotoxicity against human MDA-MB-231 cells assessed as inhibition of cell survival upto 100 uM incubated for 72 hrs by MTT assay relative to control. In kind it is functional. A digest of the protocol:
as §2

Assay [8] concerns A549. Put plainly: Cytotoxicity against human A549 cells. The assay is classed as functional, cell-based.

The term IC50 denotes the midpoint of a concentration-inhibition curve. For the compound `CC(=O)O[C@H]1C(=O)[C@@]2(C)[C@H]([C@H](OC(=O)c3ccccc3)[C@]3(O)C[C@H](OC(=O)[C@H](O)[C@@H](NC(=O)c4ccccc4)c4ccccc4)C(C)=C1C3(C)C)[C@]1(OC(C)=O)CO[C@@H]1C[C@@H]2O` [PACLITAXEL], the IC50 in assay [1] is 1220 nM; in assay [3], 2.8 nM; in assay [4], 4290 nM; in assay [5], < 1 nM; in assay [6], < 1 nM. The “inhibition (INH)” value in assay [2] and in assay [7] was 40% each time.

For the compound `CC(=O)OC1[C@H](OC(C)=O)C2=C(C)[C@@H](OC(=O)[C@H](O)[C@@H](NC(=O)c3ccccc3)c3ccccc3)CC([C@@H](OC(=O)c3ccccc3)[C@@H]3[C@]4(OC(C)=O)CO[C@@H]4C[C@H](OC(C)=O)[C@@]13C)C2(C)C` (stereo not given in full), the IC50 in assay [3] amounted to 31.5 nM.

In assay [8], `CC(=O)O[C@H]1C(=O)[C@]2(C)[C@@H](OC(C)=O)C[C@H]3OC[C@@]3(OC(C)=O)[C@H]2[C@H](OC(=O)c2ccccc2)C2C[C@H](OC(=O)[C@H](O)[C@@H](NC(=O)c3ccccc3)c3ccccc3)C(C)=C1C2(C)C` (stereo not given in full) had an IC50 of 62 nM.

Turning to `CCCCCC(=O)N[C@@H](c1ccccc1)[C@@H](O)C(=O)O[C@H]1CC2[C@@H](OC(=O)c3ccccc3)[C@@H]3[C@]4(OC(C)=O)CO[C@@H]4C[C@H](OC(C)=O)[C@@]3(C)C(=O)[C@H](OC(C)=O)C(=C1C)C2(C)C` (stereo not given in full), the IC50 in assay [5] was found to be 270 nM; in assay [6], 330 nM.

Turning to `CCCCCC(=O)N[C@@H](c1ccccc1)[C@@H](O)C(=O)O[C@H]1CC2[C@@H](OC(=O)c3ccccc3)[C@@H]3[C@]4(OC(C)=O)CO[C@@H]4C[C@H](O)[C@@]3(C)[C@H]3OC(C)(C)O[C@@H]3C(=C1C)C2(C)C` (stereo not given in full), the IC50 in assay [5] is 10 nM; in assay [6] it was 210 nM.

For `CC(=O)O[C@@]12CO[C@@H]1C[C@H](O)[C@]1(C)[C@@H]2[C@H](OC(=O)c2ccccc2)C2C[C@H](OC(=O)[C@H](O)[C@@H](NC(=O)c3cccs3)c3ccccc3)C(C)=C([C@@H](O)[C@@H]1O)C2(C)C` (stereo not given in full), the “inhibition (INH)” value in assay [2] and in assay [7] was 90% in each case. In addition, the IC50 is 1260 nM in assay [5] and 1630 nM in assay [6].

As to `CC(=O)O[C@@]12CO[C@@H]1C[C@H](O)[C@]1(C)[C@@H]2[C@H](OC(=O)c2ccccc2)C2C[C@H](OC(=O)[C@H](O)[C@@H](NC(=O)c3cc4ccccc4o3)c3ccccc3)C(C)=C([C@@H](O)[C@@H]1O)C2(C)C` (stereo not given in full), the “inhibition (INH)” value in assay [2] and in assay [7] was 90% each time. The IC50 in assay [5] was found to be 20 nM; in assay [6], 70 nM.

Regarding `COc1ccc(C(=O)N[C@@H](c2ccccc2)[C@@H](O)C(=O)O[C@H]2CC3[C@@H](OC(=O)c4ccccc4)[C@@H]4[C@]5(OC(C)=O)CO[C@@H]5C[C@H](O)[C@@]4(C)[C@@H](O)[C@H](O)C(=C2C)C3(C)C)cc1` (stereo not given in full), the IC50 in assay [1] is 567 nM; in assay [4], 199 nM; in assay [5], < 1 nM; in assay [6], 10 nM. Further, the “inhibition (INH)” value in assay [2] and in assay [7] was 90% each time.

With `CC(=O)O[C@@]12CO[C@@H]1C[C@H](O)[C@]1(C)[C@@H]2[C@H](OC(=O)c2ccccc2)C2C[C@H](OC(=O)[C@H](O)[C@@H](NC(=O)c3ccc(F)cc3)c3ccccc3)C(C)=C([C@@H](O)[C@@H]1O)C2(C)C` (stereo not given in full), the “inhibition (INH)” value in assay [2] and in assay [7] was 90% each time. For the same compound, the results for the IC50 in assay [5] and in assay [6] were < 1 nM and 20 nM, respectively.

For the compound `CCCCCC(=O)N[C@@H](c1ccccc1)[C@@H](O)C(=O)O[C@H]1CC2[C@@H](OC(=O)c3ccccc3)[C@@H]3[C@]4(OC(C)=O)CO[C@@H]4C[C@H](O)[C@@]3(C)[C@@H](O)[C@H](O)C(=C1C)C2(C)C` (stereo not given in full), the “inhibition (INH)” value in assay [2] and in assay [7] was 40% throughout. Further, the IC50 in assay [5] is < 1 nM; in assay [6], 10 nM.

Turning to `CC(=O)O[C@@]12CO[C@@H]1C[C@H](O)[C@]1(C)[C@@H]2[C@H](OC(=O)c2ccccc2)C2C[C@H](OC(=O)[C@H](O)[C@@H](NC(=O)c3ccc(CCl)cc3)c3ccccc3)C(C)=C([C@@H](O)[C@@H]1O)C2(C)C` (stereo not given in full), the “inhibition (INH)” value in assay [2] and in assay [7] was 90% throughout. Further, the IC50 is 30 nM in assay [5] and 90 nM in assay [6].

For the compound `CC(=O)O[C@@]12CO[C@@H]1C[C@H](O)[C@]1(C)[C@@H]2[C@H](OC(=O)c2ccccc2)C2C[C@H](OC(=O)[C@H](O)[C@@H](NC(=O)c3ccco3)c3ccccc3)C(C)=C([C@@H](O)[C@@H]1O)C2(C)C` (stereo not given in full), the IC50 in assay [1] is 2020 nM; in assay [4], 289 nM; in assay [5], < 1 nM; in assay [6], 4 nM. Moreover, the “inhibition (INH)” value in assay [2] and in assay [7] was 90% each time.

Values taken from ChEMBL document CHEMBL3734706, “Syntheses and biological evaluation of C-3'-N-acyl modified taxane analogues from 1-deoxybaccatin-VI” (Eur J Med Chem, 2015).
